From ChEMBL document CHEMBL2346606, “Inhibitors of the TAM subfamily of tyrosine kinases: synthesis and biological evaluation” (Eur J Med Chem, 2013)

Key:
[1] = Growth inhibition of African green monkey Vero cells at 10 uM after 72 hrs by […] assay relative to control; format: cell-based; details: chlorocebus sabaeus, read-out: GI
In short: (§1)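 KB and Vero cells were grown in D-MEM with 10% FCS and antibiotics under 5% CO2, plated, then dosed 24 h later at 10^-5 M from DMSO (controls 1% DMSO). After 72 h, MTS was added for 3 h at 37 °C and A490 read. Inhibition = (1 − OD treated/OD control) × 100, in triplicate.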

MCF7 = experiment: Growth inhibition of human MCF7 cells at 10 uM after 72 hrs by […] assay relative to control; format: functional; details: MCF7, 72 h, read-out: GI
In short: (§2)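 HT29, MCF7 and PC-3 cells were grown in RPMI, plated, and treated 24 h later with compound in DMSO at 10^-5 M (DMSO controls, 1% final). After 72 h exposure, MTS reagent was added for 3 h at 37 °C and absorbance read at 490 nm. Proliferation inhibition = [1 − OD treated/OD control] × 100, triplicate experiments.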

PC-3 = experiment: Growth inhibition of human PC3 cells at 10 uM after 72 hrs by […] assay relative to control; format: functional; details: PC-3, 72 h, read-out: GI; in short: as §2
HT-29 = experiment: Growth inhibition of human HT-29 cells at 10 uM after 72 hrs by […] assay relative to control; format: functional; details: HT-29, 72 h, read-out: GI; in short: as §2
KB = experiment: Growth inhibition of human KB cells at 10 uM after 72 hrs by […] relative to control; format: functional; details: read-out: GI; in short: as §1

O=C(Nc1ccc(Nc2ncnc3[nH]cnc23)c(F)c1)c1ccccc1F
< 10%: inhibition at 72 h, 10 µM [1] | inhibition of growth at 10 µM (MCF7) | inhibition of growth at 10 µM (PC-3) | inhibition of growth at 10 µM (HT-29) | inhibition of growth at 10 µM (KB)

COc1ncccc1C(=O)Nc1cccc(-c2nc3c(Nc4ccccc4)ncnc3[nH]2)c1
< 10%: inhibition at 72 h, 10 µM [1] | inhibition of growth at 10 µM (MCF7) | inhibition of growth at 10 µM (PC-3) | inhibition of growth at 10 µM (HT-29) | inhibition of growth at 10 µM (KB)

COc1ncccc1C(=O)Nc1cccc(-c2nc3c(Nc4cccc(C(F)(F)F)c4)ncnc3[nH]2)c1
< 10%: inhibition at 72 h, 10 µM [1] | inhibition of growth at 10 µM (MCF7) | inhibition of growth at 10 µM (PC-3) | inhibition of growth at 10 µM (HT-29) | inhibition of growth at 10 µM (KB)

COc1ncccc1C(=O)Nc1cccc(-c2nc3c(Nc4cccc(F)c4)ncnc3[nH]2)c1
< 10%: inhibition at 72 h, 10 µM [1] | inhibition of growth at 10 µM (MCF7) | inhibition of growth at 10 µM (PC-3) | inhibition of growth at 10 µM (HT-29) | inhibition of growth at 10 µM (KB)

O=C(Nc1ccc(Nc2ncnc3[nH]cnc23)cc1)c1cccn(-c2cccc(F)c2)c1=O
< 10%: inhibition at 72 h, 10 µM [1] | inhibition of growth at 10 µM (MCF7) | inhibition of growth at 10 µM (PC-3) | inhibition of growth at 10 µM (HT-29) | inhibition of growth at 10 µM (KB)

COc1ccccc1C(=O)Nc1cccc(-c2nc3c(Nc4cccc(F)c4)ncnc3[nH]2)c1
< 10%: inhibition at 72 h, 10 µM [1] | inhibition of growth at 10 µM (MCF7) | inhibition of growth at 10 µM (PC-3) | inhibition of growth at 10 µM (HT-29) | inhibition of growth at 10 µM (KB)

O=C(Nc1ccc(Nc2ncnc3[nH]cnc23)cc1)c1cccn(-c2cccc(C(F)(F)F)c2)c1=O
< 10%: inhibition at 72 h, 10 µM [1] | inhibition of growth at 10 µM (MCF7) | inhibition of growth at 10 µM (PC-3) | inhibition of growth at 10 µM (HT-29) | inhibition of growth at 10 µM (KB)

O=C(Nc1ccc(Nc2ncnc3[nH]cnc23)c(F)c1)c1cccn(-c2ccc(C(F)(F)F)cc2)c1=O
< 10%: inhibition at 72 h, 10 µM [1] | inhibition of growth at 10 µM (MCF7) | inhibition of growth at 10 µM (PC-3) | inhibition of growth at 10 µM (HT-29) | inhibition of growth at 10 µM (KB)

COc1cc2c(Nc3ccc(Br)cc3F)ncnc2cc1OCC1CCN(C)CC1 [VANDETANIB]
< 10%: inhibition at 72 h, 10 µM [1] | inhibition of growth at 10 µM (MCF7) | inhibition of growth at 10 µM (PC-3) | inhibition of growth at 10 µM (HT-29) | inhibition of growth at 10 µM (KB)

O=C(Nc1cccc(-c2ncnc3[nH]cnc23)c1)c1cccn(-c2cccc(C(F)(F)F)c2)c1=O
< 10%: inhibition at 72 h, 10 µM [1] | inhibition of growth at 10 µM (MCF7) | inhibition of growth at 10 µM (PC-3) | inhibition of growth at 10 µM (HT-29) | inhibition of growth at 10 µM (KB)

COc1ncccc1C(=O)Nc1ccc(Nc2ncnc3[nH]cnc23)cc1
< 10%: inhibition at 72 h, 10 µM [1] | inhibition of growth at 10 µM (MCF7) | inhibition of growth at 10 µM (PC-3) | inhibition of growth at 10 µM (HT-29) | inhibition of growth at 10 µM (KB)

O=C(Nc1ccc(Nc2ncnc3[nH]cnc23)c(F)c1)c1cccn(-c2cccc(C(F)(F)F)c2)c1=O
< 10%: inhibition at 72 h, 10 µM [1] | inhibition of growth at 10 µM (MCF7) | inhibition of growth at 10 µM (PC-3) | inhibition of growth at 10 µM (HT-29) | inhibition of growth at 10 µM (KB)

O=C(Nc1ccc(Oc2ncnc3[nH]cnc23)c(F)c1)c1ccccc1F
< 10%: inhibition at 72 h, 10 µM [1] | inhibition of growth at 10 µM (MCF7) | inhibition of growth at 10 µM (PC-3) | inhibition of growth at 10 µM (HT-29) | inhibition of growth at 10 µM (KB)

O=C(Nc1cccc(-c2ncnc3[nH]cnc23)c1)c1cccn(-c2ccc(F)cc2)c1=O
< 10%: inhibition at 72 h, 10 µM [1] | inhibition of growth at 10 µM (MCF7) | inhibition of growth at 10 µM (PC-3) | inhibition of growth at 10 µM (HT-29) | inhibition of growth at 10 µM (KB)

COc1ccccc1C(=O)Nc1cccc(-c2nc3c(Nc4ccc(F)cc4)ncnc3[nH]2)c1
< 10%: inhibition at 72 h, 10 µM [1] | inhibition of growth at 10 µM (MCF7) | inhibition of growth at 10 µM (PC-3) | inhibition of growth at 10 µM (HT-29) | inhibition of growth at 10 µM (KB)

Cc1cc(C(=O)Nc2cccc(-c3nc4c(Nc5cccc(C(F)(F)F)c5)ncnc4[nH]3)c2)ccc1Br
< 10%: inhibition at 72 h, 10 µM [1] | inhibition of growth at 10 µM (MCF7) | inhibition of growth at 10 µM (PC-3) | inhibition of growth at 10 µM (HT-29) | inhibition of growth at 10 µM (KB)

Cc1cc(C(=O)Nc2cccc(-c3nc4c(Nc5cccc(F)c5)ncnc4[nH]3)c2)ccc1Br
< 10%: inhibition at 72 h, 10 µM [1] | inhibition of growth at 10 µM (MCF7) | inhibition of growth at 10 µM (PC-3) | inhibition of growth at 10 µM (HT-29) | inhibition of growth at 10 µM (KB)

COc1ncccc1C(=O)Nc1cccc(-c2nc3c(Nc4ccc(F)cc4)ncnc3[nH]2)c1
< 10%: inhibition at 72 h, 10 µM [1] | inhibition of growth at 10 µM (MCF7) | inhibition of growth at 10 µM (PC-3) | inhibition of growth at 10 µM (HT-29) | inhibition of growth at 10 µM (KB)

COc1ccccc1C(=O)Nc1cccc(-c2nc3c(Nc4cccc(C(F)(F)F)c4)ncnc3[nH]2)c1
< 10%: inhibition at 72 h, 10 µM [1] | inhibition of growth at 10 µM (MCF7) | inhibition of growth at 10 µM (PC-3) | inhibition of growth at 10 µM (HT-29) | inhibition of growth at 10 µM (KB)

O=C(Nc1ccc(Nc2ncnc3[nH]cnc23)cc1)c1ccccc1F
< 10%: inhibition at 72 h, 10 µM [1] | inhibition of growth at 10 µM (MCF7) | inhibition of growth at 10 µM (PC-3) | inhibition of growth at 10 µM (HT-29) | inhibition of growth at 10 µM (KB)

O=C(Nc1cccc(-c2nc3c(Nc4cccc(C(F)(F)F)c4)ncnc3[nH]2)c1)c1ccccc1F
< 10%: inhibition at 72 h, 10 µM [1] | inhibition of growth at 10 µM (MCF7) | inhibition of growth at 10 µM (PC-3) | inhibition of growth at 10 µM (HT-29) | inhibition of growth at 10 µM (KB)

Cc1cc(C(=O)Nc2ccc(Nc3ncnc4[nH]cnc34)c(F)c2)ccc1Br
< 10%: inhibition at 72 h, 10 µM [1] | inhibition of growth at 10 µM (MCF7) | inhibition of growth at 10 µM (PC-3) | inhibition of growth at 10 µM (HT-29) | inhibition of growth at 10 µM (KB)

O=C(Nc1cccc(-c2ncnc3[nH]cnc23)c1)c1cccnc1F
< 10%: inhibition at 72 h, 10 µM [1] | inhibition of growth at 10 µM (MCF7) | inhibition of growth at 10 µM (PC-3) | inhibition of growth at 10 µM (HT-29) | inhibition of growth at 10 µM (KB)

Cc1cc(C(=O)Nc2cccc(-c3nc4c(Nc5ccc(F)cc5)ncnc4[nH]3)c2)ccc1Br
< 10%: inhibition at 72 h, 10 µM [1] | inhibition of growth at 10 µM (MCF7) | inhibition of growth at 10 µM (PC-3) | inhibition of growth at 10 µM (HT-29) | inhibition of growth at 10 µM (KB)

O=C(Nc1cccc(-c2ncnc3[nH]cnc23)c1)c1cccn(-c2ccc(C(F)(F)F)cc2)c1=O
< 10%: inhibition at 72 h, 10 µM [1] | inhibition of growth at 10 µM (MCF7) | inhibition of growth at 10 µM (PC-3) | inhibition of growth at 10 µM (HT-29) | inhibition of growth at 10 µM (KB)

COc1ncccc1C(=O)Nc1ccc(Nc2ncnc3[nH]cnc23)c(F)c1
< 10%: inhibition at 72 h, 10 µM [1] | inhibition of growth at 10 µM (MCF7) | inhibition of growth at 10 µM (PC-3) | inhibition of growth at 10 µM (HT-29) | inhibition of growth at 10 µM (KB)

COc1ccccc1C(=O)Nc1ccc(Nc2ncnc3[nH]cnc23)c(F)c1
< 10%: inhibition at 72 h, 10 µM [1] | inhibition of growth at 10 µM (MCF7) | inhibition of growth at 10 µM (PC-3) | inhibition of growth at 10 µM (HT-29) | inhibition of growth at 10 µM (KB)

O=C(Nc1cccc(-c2nc3c(Nc4ccccc4)ncnc3[nH]2)c1)c1ccccc1F
< 10%: inhibition at 72 h, 10 µM [1] | inhibition of growth at 10 µM (MCF7) | inhibition of growth at 10 µM (PC-3) | inhibition of growth at 10 µM (HT-29) | inhibition of growth at 10 µM (KB)

CCN(CC)CCNC(=O)c1c(C)[nH]c(/C=C2\C(=O)Nc3ccc(F)cc32)c1C [SUNITINIB]
< 10%: inhibition at 72 h, 10 µM [1] | inhibition of growth at 10 µM (MCF7) | inhibition of growth at 10 µM (PC-3) | inhibition of growth at 10 µM (HT-29) | inhibition of growth at 10 µM (KB)
